Measured values from ChEMBL document CHEMBL3244415, “Synthesis and pharmacological properties of [5-isoleucine]-, [8-isoleucine]-, and [5,8-diisoleucine]bradykinin” (1979).
The source made the active and inactive calls. No cut-off for these calls is given here. Non-standard residues stand in square brackets, D forms with d. Residues, ends and D or L forms follow the SMILES beside them. Cha = N[C@@H](CC1CCCCC1)C(=O)O

How the values were obtained:
[1] = species: Rattus norvegicus; experiment: Intrinsic activity at bradykinin receptor in estrous rat uterus assessed as ratio of bradykinin dose to compound dose to give 50% maximum myotropic activity
How it was run: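 Uteri from estrous virgin rats were bathed in modified deJalon's solution with 20 mg/L CaCl2, at 30 °C, gassed with 98% O2-2% CO2. Isotonic contractions were recorded under 1 g tension. Full dose-response curves were run for bradykinin and analogue. The potency ratio was taken at the dose giving 50% maximal contraction.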

[2] = tested on: Rattus norvegicus; experiment: Vasodepressor activity in rat assessed as ratio of bradykinin dose to compound intravenous dose that produce 20 mmHg fall in mean blood pressure; assay type: functional
[3] = species: Cavia porcellus; experiment: Intrinsic activity at bradykinin receptor in guinea pig ileum assessed as ratio of bradykinin dose to compound dose to give 50% maximum myotropic activity; assay type: tissue-based
How it was run: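 Strips of terminal guinea pig ileum, 2–3 cm long, were held in Tyrode's solution at 36 °C and bubbled with 95% O2-5% CO2. Isotonic contractions were recorded under 1 g tension. Full dose-response curves were run for bradykinin and analogue. The potency ratio was taken at the dose giving 50% maximal contraction.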

[4] = species: Rattus norvegicus; experiment: Vasodepressor activity in rat assessed as ratio of intraarterial dose of bradykinin to dose of compound that produce 20 mmHg fall in mean blood pressure; assay type: functional, Artery
How it was run: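 Male rats were anesthetized with Dial-urethan. Mean arterial pressure was recorded from the femoral artery. Drugs were given in saline by intracarotid injection. The ratio compares bradykinin and analogue doses that each lower mean pressure by 20 mmHg.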

[5] = species: Rattus norvegicus; experiment: Antagonist activity at bradykinin receptor in estrous rat uterus assessed as inhibition of bradykinin-induced myotropic activity at 1 x 10^-6 M preincubated for 2 mins followed by bradykinin addition; assay type: tissue-based
How it was run: (§1)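 Uteri from estrous virgin rats were suspended in modified deJalon's solution containing 20 mg/L CaCl2, kept at 30 °C and gassed with 98% O2-2% CO2. Isotonic contractions were recorded under 1 g tension. Analogue was added to the bath 2 min before various doses of bradykinin. Potency was compared at the concentration giving 50% maximal contraction.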

[6] = species: Rattus norvegicus; experiment: Antagonist activity at bradykinin receptor in estrous rat uterus assessed as inhibition of bradykinin-induced myotropic activity at 2.5 x 10^-6 M preincubated for 2 mins followed by bradykinin addition; assay type: tissue-based; how it was run: as §1
[7] = species: Rattus norvegicus; experiment: Antagonist activity at bradykinin receptor in estrous rat uterus assessed as inhibition of bradykinin-induced myotropic activity at 1 x 10^-5 M preincubated for 2 mins followed by bradykinin addition; assay type: tissue-based; how it was run: as §1

Row | Compound | Ratio [1] | Ratio [2] | Ratio [3] | Ratio [4] | inhibition [5] | inhibition [6] | inhibition [7]
1 | N=C(N)NCCC[C@H](NC(=O)[C@H](CC1CCCCC1)NC(=O)[C@@H]1CCCN1C(=O)[C@H](CO)NC(=O)[C@H](CC1CCCCC1)NC(=O)CNC(=O)[C@@H]1CCCN1C(=O)[C@@H]1CCCN1C(=O)[C@@H](N)CCCNC(=N)N)C(=O)O (H-RPPG[Cha]SP[Cha]R-OH) | 0.33 | 1 | 1 |  |  |  | 
2 | H-RPPGFSPIR-OH |  |  |  | 0.00056 | inactive |  | 
3 | H-RPPGISPFR-OH | 0.00028 |  |  | 0.00018 |  | inactive | 
4 | H-RPPGISPIR-OH | < 0.0002 |  |  | < 0.00018 |  |  | inactive
